Legend:
[1] = molecular target: T1, GABA-A receptor; alpha-1/beta-2/gamma-2 (Rattus norvegicus) (UniProt P18508+P62813+P63138); test: Electrophysiological effect on rat alpha-1-beta-2-gamma-2 GABA-A receptor subunits expressed in xenopus laevis oocytes at 10 uM; assay type: functional, cell-based; conditions: Oocyte
In short: (§1)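 Oocytes express rat α1β2γ2 GABAA receptors. The control response uses 2 μM GABA. Steroid is co-applied at 0.1, 1 or 10 μM. The value is the ratio of current with steroid to current without it. N = 3–6 (12 for one reference steroid), mean ± SEM. These are not full concentration-response curves.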

[2] = molecular target: T1, GABA-A receptor; alpha-1/beta-2/gamma-2 (Rattus norvegicus); test: Electrophysiological effect on rat alpha-1-beta-2-gamma-2 GABA-A receptor subunits expressed in xenopus laevis oocytes at 1 uM; assay type: functional, cell-based; conditions: Oocyte; in short: as §1
[3] = molecular target: GABA-A receptor; anion channel; test: Displacement of […]-tert-butylbicyclophosphorothionate (TBPS) from Gamma-aminobutyric acid A (GABA-A) receptor of rat brain membranes; assay type: cell membranes, Membrane
In short: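 Noncompetitive displacement of [35S]TBPS from the picrotoxin site in rat brain membranes. Full concentration-response curves were fitted for IC50. Data come from duplicate experiments, each run in triplicate, with mean ± SEM reported. Hill coefficients are given.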

[4] = molecular target: T1, GABA-A receptor; alpha-1/beta-2/gamma-2 (Rattus norvegicus); test: Electrophysiological effect on rat alpha-1-beta-2-gamma-2 GABA-A receptor subunits expressed in xenopus laevis oocytes at 0.1 uM; assay type: functional, cell-based; conditions: Oocyte; in short: as §1
[5] = molecular target: T1, GABA-A receptor; alpha-1/beta-2/gamma-2 (Rattus norvegicus); test: Electrophysiological effect on rat alpha-1-beta-2-gamma-2 GABA-A receptor subunits expressed in xenopus laevis oocytes at 10 uM in the absence of GABA; assay type: functional, cell-based; conditions: Oocyte
In short: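 Rat α1β2γ2 GABAA receptors are expressed in Xenopus oocytes. Steroid at 10 μM is applied alone, without GABA, and the directly gated current is measured. The value is the ratio of steroid-only current to the 2 μM GABA control current. N = 3–6 (12 for one reference steroid), mean ± SEM.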

Compound | Activity [1] | Activity [2] | IC50 [3] [nM] | Activity [4] | Activity [5]
C[C@]12CCC3C(CC[C@H]4C[C@H](O)CC[C@]34C)C1CCCN2C(=O)C(F)(F)F (some centres undefined) | 10.1 | 1.91 | 430 | 1.11 | 0.5
C[C@]12CCC3C(CC[C@@H]4C[C@H](O)CC[C@]34C)C1CCCN2C(=O)CO (some centres undefined) | 3.87 | 1.57 | 930 | 1.36 | 0.1
CC(=O)[C@H]1CC[C@H]2[C@@H]3CC[C@H]4C[C@H](O)CC[C@]4(C)[C@H]3CC[C@]12C [BREXANOLONE] | 9.65 | 3.89 | 74 | 1.26 | 0.37
C[C@]12CCC3C(CC[C@@H]4C[C@H](O)CC[C@]34C)C1CCCN2C(=O)C(F)(F)F (some centres undefined) | 1.12 | 0.96 | 6220 | 0.98 | 0.02
C[C@]12CCC3C(CC[C@H]4C[C@H](O)CC[C@]34C)C1CCCN2C(=O)CO (some centres undefined) | 8.09 | 1.73 | 45 | 1.17 | 0.49
C[C@]12CC[C@@H](O)C[C@@H]1CC[C@@H]1[C@@H]2CC[C@]2(C)[C@@H](C(=O)CO)CC[C@@H]12 | 11.8 | 4.55 | 39 | 1.3 | 1.67
CC(=O)[C@H]1CC[C@H]2[C@@H]3CC[C@@H]4C[C@H](O)CC[C@]4(C)[C@H]3CC[C@]12C [ELTANOLONE] | 4.3 | 1.92 | 71 | 0.97 | 0.01
CC(=O)N1CCCC2C3CC[C@H]4C[C@](C)(O)CC[C@]4(C)C3CC[C@@]21C (some centres undefined) | 1.99 | 1.04 | 2610 | 0.96 | 0.05
CC(=O)N1CCCC2C3CC[C@H]4C[C@H](O)CC[C@]4(C)C3CC[C@@]21C (some centres undefined) | 3.74 | 1.66 | 200 | 1.21 | 0.05
CC(=O)N1CCCC2C3CC[C@@H]4C[C@H](O)CC[C@]4(C)C3CC[C@@]21C (some centres undefined) | 1.18 | 1.04 | – | 1.37 | 0.01
C[C@]12CC[C@@H](O)C[C@H]1CC[C@@H]1[C@@H]2CC[C@]2(C)[C@@H](C(=O)CO)CC[C@@H]12 | 5.43 | 2.37 | 120 | 1.21 | 0.19
C[C@@]1(O)CC[C@]2(C)C3CC[C@@]4(C)C(CCCN4C(=O)CO)C3CC[C@H]2C1 (some centres undefined) | 6.5 | 1.22 | 550 | 1 | 0.2

From ChEMBL document CHEMBL1133108, “Neurosteroid analogues. 8. Structure-activity studies of N-acylated 17a-aza-D-homosteroid analogues of the anesthetic steroids (3alpha, 5alpha)- and (3alpha,5beta)-3-hydroxypregnan-20-one” (J Med Chem, 2000)
